Compound activity deposited in PubChem BioAssay by several laboratories.
Shown are actives, neighbours in structure and some others; about 1.8% of the full set was active somewhere.
NSD2 HMT inh: inhibitors of human histone methyltransferase NSD2; AID 743445; O96028; NSD2 peptide methylation, AlphaScreen, 120 min; inhibition, % at 12.5 µM; 310,000 tested, 0.54% active; in the data active means inhibition above about 50%
TDP2 inh: TDP2 (human) inhibition, absorbance primary screen; recombinant TDP2, T5PNP hydrolysis, p-nitrophenol absorbance 415 nm; inhibition, % at 12.8 µM; 370,000 tested, 0.34% active;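 active means inhibition above the mean of all tested compounds plus 3 SD, set per campaign, cut at about 25% in these data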;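 further: 0% = DMSO with enzyme and 100% = buffer with substrate but no TDP2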
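Test system: human TDP2 enzyme; Input: 120 nM TDP2 per well; Buffer or medium: Mg2+-containing Tris-HCl buffer, pH 7.5; Reagent: 5 mM T5PNP; Dosing: 12.8 µM single point, 1% DMSO; Incubation: reaction 2 h, 37 °C; Detection: p-Nitrophenol epi absorbance; Read-out: % inhibition relative to enzyme-containing and enzyme-free wells; Replicates: single well per compound.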
LEDGF integ inh: blocks HIV-1 LEDGF/p75-dependent DNA integration; TR-FRET IN-LEDGF/p75 DNA integration, Eu/Cy5; AID 743269; 370,000 tested, 0.64% active; inhibition, % at 3.7 µM;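 active means inhibition above the screen-wide mean plus 3 SD, cut at about 13% in these data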;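 further: signal is the Cy5 over europium emission ratio at 671 and 618 nm; 0% = plate median of compound wells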
UHRF1 binding: human UHRF1 methylated DNA binding inhibitors. Q96T88. UHRF1 binding to methylated oligo, TR-FRET. inhibition, % at 4.4 µM. 370,000 tested, 0.75% active. AID 687016; in the data active means inhibition above about 21%;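 further: UHRF1 SRA domain binding a hemimethylated CpG hairpin DNA probe; 0% = median of test compound wells and 100% = reference inhibitor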
CASP6 VEID inh: inhibitors of human caspase-6 | 350,000 tested, 0.53% active | AID 686996 | inhibition, % at 12.5 µM | purified caspase-6, Z-VEID-R110 cleavage fluorescence;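 active means mean inhibition across replicates at least about 35%, with every replicate also reaching that limit, limit read from the data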;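 further: 0% = median of neutral control wells and 100% = no fluorescence left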
MBD2 inh: MBD2-methylated oligo binding inhibition; Q9UBB5; inhibition, % at 4.4 µM; TR-FRET, MBD2 binding to methylated oligonucleotide; 370,000 tested, 0.31% active; in the data active means inhibition above about 13%
IN multimer up: counter-screen for LEDGF/p75 integration inhibitors: HIV-1 integrase multimerization activators. shares compounds with LEDGF integ inh. 2,000 tested, 17% active. TR-FRET HIV-1 integrase multimerization, biochemical. AID 1053131. activation, % at 7.7 µM; in the data active means activation above about 8.9%
TR-FRET interf: counter-screen for LEDGF/p75 integration inhibitors: TR-FRET optical interference. shares compounds with LEDGF integ inh. TR-FRET optical interference counterscreen, HIV-1 IN multimerization. inhibition, % at 7.7 µM. 2,000 tested, under 10 active;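 active means inhibition above the mean over all tested compounds plus 3 SD, which no compound reached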;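 further: 0% = integrase with antibodies and DMSO and 100% = antibodies without integrase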
LEDGF integ conf: LEDGF/p75-dependent HIV-1 integration inhibition, confirmation. shares compounds with LEDGF integ inh. TR-FRET LEDGF/p75-dependent HIV-1 integration, biochemical. inhibition, % at 3.7 µM. 2,000 tested, 36% active; in the data active means inhibition above about 14%
An asterisk follows results filed as active; · = not tested or not shown.

SMILES	NSD2 HMT inh	TDP2 inh	LEDGF integ inh	UHRF1 binding	CASP6 VEID inh	MBD2 inh	IN multimer up	TR-FRET interf	LEDGF integ conf
CCc1ccc(O)c(-c2cc(C(=O)Nc3cccnc3)[nH]n2)c1	0	2	15*	-1	1	3	-3	13	-1
CC(C)CC(C(=O)Nc1oc(-c2ccco2)c(-c2ccco2)c1C#N)N1C(=O)c2ccccc2C1=O (stereo not drawn)	-4	1	17*	-1	·	4	2	-9	9
O=C(N/N=C/c1c(O)n(Cc2ccco2)c(=O)[nH]c1=O)c1ccccc1	-1	-9	53*	34*	-1	-5	13*	-64	6
CC(C)C1Nc2c(O)cc(Cl)c([N+](=O)[O-])c2C2C=CCC21 (stereo not drawn)	26	3	26*	-5	22	-5	1	-4	11
Cc1cc(SCC(=O)NCCN2C(=O)CSC2=O)nc2c(C)cccc12	-2	4	23*	2	·	2	6	-30	1
COc1ccccc1S(=O)(=O)N(C)C[C@H]1OCc2cnnn2CCCC(=O)N([C@@H](C)CO)C[C@@H]1C	·	11	53*	-2	-8	-1	0	0	-17
COc1ccc(S(=O)(=O)N(C)C[C@@H]2Oc3c(NC(=O)C4CCOCC4)cccc3C(=O)N([C@H](C)CO)C[C@H]2C)cc1	·	·	·	·	0	·	·	·	·
Cc1cc(C)cc(NC(=O)c2sc3nc4n(c(=O)c3c2C)CCC4)c1	-5	4	0	2	-2	-3	·	·	·
O=C(C[C@@H]1C=C[C@@H](NC(=O)NC2CCCCC2)[C@H](CO)O1)NCc1ccccc1	·	·	·	·	8	·	·	·	·
COCC(=O)N1[C@@H](CO)[C@@H](c2ccccc2)C12CN(C(=O)Cc1ccccn1)C2	·	·	·	·	-1	·	·	·	·
CCNC(=O)[C@@H]1[C@@H](CO)[C@@H]2Cn3c(cccc3=O)[C@@H]2N1Cc1ccccc1Cl	·	·	·	·	1	·	·	·	·
CCCCC(=O)Nc1cccc(NC(=O)CC)c1	-2	9	25*	2	·	7	6	-32	1
O=C(NCc1ccccc1)c1cc(-c2ccco2)on1	25	-3	16*	0	4	3	0	0	1
CC1=CC(C)(C)NC(=S)N1c1ccc(C)cc1	-1	5	21*	7	·	1	-2	8	4
O=C(Cc1ccncc1)N1CC[C@@H]2[C@H](CO)Nc3ccc(-c4ccccc4F)cc3[C@@H]21	·	·	·	·	-2	·	·	·	·
Cc1noc(C)c1S(=O)(=O)Nc1ccc2c(c1)CC(=O)N([C@H](C)CO)C[C@H](C)[C@@H](CN(C)S(=O)(=O)c1ccccc1)O2	·	·	·	·	-1	·	·	·	·
Cc1cc(NC(=O)CCCS(=O)(=O)c2nc(-c3cccs3)cc(C(F)(F)F)n2)no1	-2	1	19*	0	2	-3	-1	5	2
COc1ccc(CCNC(=O)c2cc(Cl)nc3ccccc23)cc1	-1	-13	15*	0	-4	-2	1	-3	-8
N#Cc1nc(-c2ccc(F)cc2)oc1NCc1ccccc1	·	-1	15*	0	-3	7	-2	8	-2
S=C(NCCc1ccccc1)N1CCOCC1	-3	0	1	-3	·	0	·	·	·
N#Cc1nc(-c2cccs2)oc1NCc1ccc(Cl)cc1	2	5	7	1	·	-4	·	·	·
CC(C)NC(=O)Nc1ccc2c(c1)C(=O)N([C@H](C)CO)C[C@@H](C)[C@H](CN(C)Cc1ccncc1)O2	·	·	·	·	-3	·	·	·	·
CC(=O)N1[C@H](C(=O)N2CCCCC2)[C@@H](CO)[C@@H]2Cn3c(ccc(C4=CCCCC4)c3=O)[C@@H]21	·	·	·	·	-3	·	·	·	·
Cc1cc(-c2csc(N)n2)c(C)n1C	9	8	22*	6	·	11	7	-26	53*
Cc1cc(Nc2nc3ccccc3nc2Cl)n(-c2ccc([N+](=O)[O-])cc2)n1	-2	-10	82*	-3	·	2	0	-2	-1
SMILES	NSD2 HMT inh	TDP2 inh	LEDGF integ inh	UHRF1 binding	CASP6 VEID inh	MBD2 inh	IN multimer up	TR-FRET interf	LEDGF integ conf
COc1ccc(CNC(=O)CN2C(=O)NC3(CCCCCC3)C2=O)cc1	-1	-2	-1	8	0	2	·	·	·
CCCN1CNC(=S)N(c2ccc(C)cc2C)C1	-3	7	1	-1	-4	-5	·	·	·
CO/N=C(\C(=O)N[C@@H]1C(=O)N2C(C(=O)O)=C(COC(N)=O)CS[C@H]12)c1ccco1	·	-12	14*	25*	24	2	1	-6	16*
CC(C)(O)CNC(=O)C(Cc1ccccc1)N1C(=O)c2ccccc2C1=O (stereo not drawn)	-2	-6	77*	10	-2	3	0	0	-6
CCCCNC(=O)c1nc(C2CCN(S(=O)(=O)c3ccccc3)CC2)oc1-c1cccc(C(F)(F)F)c1	·	8	3	12	-1	-3	·	·	·
O=C(C(O)c1ccc(Br)cc1)N1CCC(Nc2ccc3[nH]ncc3c2)CC1 (stereo not drawn)	·	4	17*	-5	6	-3	5	-25	1
COc1ccc(N2CC(C)(C)[C@H](CC(=O)Nc3ccc(Br)cc3)C2=O)cc1	·	9	3	-1	1	5	·	·	·
COc1ccc2c(CC(=O)N3CCN(S(=O)(=O)c4cccs4)CC3)coc2c1	0	-2	6	5	·	-6	·	·	·
O=C(Nc1ccccc1)N1CC(=O)N2[C@H](CO)[C@H](c3ccc(C#CC4CC4)cc3)[C@H]2C1	·	·	·	·	2	·	·	·	·
CCOc1ccc(S(=O)(=O)NCCC(=O)N2CCN(c3ncccn3)CC2)cc1	1	-2	77*	-2	1	3	1	-7	3
COC(=O)c1cc(S(=O)(=O)N2CCCC2)c(Cl)cc1Cl	-6	-1	61*	-4	1	-1	0	1	-8
CSC1=N/C(=C\c2ccc(C)s2)C(=O)S1	1	-8	0	3	·	4	·	·	·
CN1C(=O)c2cc(NC(=O)C3CCCC3)ccc2OC[C@@H]2O[C@H](CC(=O)NCC(F)(F)F)CC[C@@H]21	·	·	·	·	1	·	·	·	·
C[C@@H]1NC(=O)N[C@@H]1CCCCCC(=O)O	·	1	82*	-2	1	-5	-1	5	74*
